# Shown are actives, neighbours in structure and some others; about 2.8% of the full set was active somewhere.
# GASC-1 inh – inhibitors of human GASC-1 (JMJD2C) demethylase | GST-JMJD2C(1-420) H3K9me3 demethylation, DELFIA europium | inhibition, % at 2.35 µM | actives 0.069% (n = 330,000);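 active = more than half of a compound's replicate wells show inhibition beyond 50%, single wells judged on their own value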;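 note: signal counts dimethyl H3K9 product captured on neutravidin plate; 0% = median of DMSO wells and 100% = 0.3 times that DMSO median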
# T cell HTS – modulates CD8 T cell binding to vesicles; 2C CD8+ T cell-vesicle binding, flow cytometry; stronger effect = lower value; response (vesicle binding), % at 7 µM; actives 0.068% (n = 330,000); AID 2052;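 active = response, share of CD8 T cells binding vesicles, and their 90th percentile fluorescence all below set limits, cut at about 80% in these data, passing the limit was not always enough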;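 note: values below 100% mean blocked vesicle binding to the CD8+ T cells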
#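 Material: murine 2C transgenic CD8+ T lymphocytes / Also added: QL9-peptide-loaded Drosophila micro-vesicles bearing Ld, ICAM-1 and B7-1 / Schedule: binding step 1.5 h, 37 °C, antibody labelling 20 min, ice / Signal: flow cytometry, PE anti-B7-1 (FL2) versus Alexa647 anti-CD8 (FL8), PFA-fixed / Evaluation: percent CD8+ FL2 mean versus row control / Benchmarks: naked versus QL9-loaded vesicles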
# NR3A LBD binder – NR3A (human) ligand-binding domain modulation; actives 2.5% (n = 340,000); Tm shift relative to glycine control, % at 25 µM; NR3A LBD differential scanning fluorimetry, Tm shift; 0% = protein alone, 100% = glycine-bound protein;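 active = melting temperature shift of at least 10% of the positive control shift, at one fixed dose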
# Rtt109 Vps75 – blocks Candida albicans Rtt109/Vps75 acetyltransferase activity. Q5AAJ8. purified Rtt109/Vps75, ThioGlo CoA-SH fluorescence, 4 h. inhibition, % at 34.9 µM. actives 0.16% (n = 330,000). AID 540336;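 active = inhibition of at least 50% in every replicate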
# Target sequence (Q5AAJ8 whole entry, looked up): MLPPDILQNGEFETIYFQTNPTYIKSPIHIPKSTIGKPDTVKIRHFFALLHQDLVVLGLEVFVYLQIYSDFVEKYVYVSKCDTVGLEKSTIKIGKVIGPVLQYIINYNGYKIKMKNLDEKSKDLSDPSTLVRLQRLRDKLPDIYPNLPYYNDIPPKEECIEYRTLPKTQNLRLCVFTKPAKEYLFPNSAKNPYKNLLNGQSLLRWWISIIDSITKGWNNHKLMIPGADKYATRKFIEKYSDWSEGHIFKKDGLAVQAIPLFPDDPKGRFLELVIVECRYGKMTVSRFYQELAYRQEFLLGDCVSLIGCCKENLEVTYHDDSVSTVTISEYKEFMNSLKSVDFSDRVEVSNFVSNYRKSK
# * hit, by the source's call; i = inactive; · = not tested or not shown.
SMILES,GASC-1 inh,T cell HTS,NR3A LBD binder,Rtt109 Vps75
COc1ccc(N2CCN(C(=O)c3ccc(Cl)c(S(=O)(=O)N4CCOCC4)c3)CC2)cc1,·,·,-1,0
O=S(=O)(Nc1cc(Cl)ccc1-n1cncn1)c1cc(Br)ccc1Br,2,321,22*,7
Cc1cc(C)c(S(=O)(=O)NC2CC(C)(C)NC(C)(C)C2)cc1Br,-23,190,-6,9
O=C(O)CCCCCN1C(=O)/C(=C/c2cn(-c3ccccc3)nc2-c2cccs2)SC1=S,·,·,20*,3
O=C(NCC1CCCO1)c1ccc2c(=O)n(Cc3ccc(Cl)cc3)c(=S)[nH]c2c1 (stereo not given),2,216,22*,5
COC(=O)CSc1nnc(-c2ccc(NS(=O)(=O)c3ccccc3)cc2)o1,7,229,-4,-10
CCc1ccc(OCC(=O)NC(NC(=S)Nc2ccccc2OC)C(Cl)(Cl)Cl)cc1 (stereo not given),-7,102,7,1
CCOC(=O)N1CCC(N2Cc3cccc(C(=O)Nc4ccccc4OC)c3C2=O)CC1,3,398,0,3
CN1CCN(c2ccc(-c3ccnn3C(=O)Nc3cccc(C(F)(F)F)c3)cc2)CC1,2,380,-1,13
CC(=O)N1CCN(S(=O)(=O)c2cccc(C(=O)N(Cc3ccccc3)c3ccc(C)cc3)c2)CC1,1,739,0,34
COC(=O)CN(c1cc(OC)ccc1OC)S(=O)(=O)c1ccc(OC)c(OC)c1,4,206,10*,-2
CCOC(=O)C(C(=O)OCC)C(c1ccccc1)N1CCN(c2ccccc2)CC1 (stereo not given),·,·,-1,5
O=C(Nc1ccccc1C(=O)O)c1ccc(NC(=O)c2ccc(Br)o2)cc1,-12,238,13*,10
COc1ccc(-c2c(C)nn3c(C)cc(C)nc23)cc1,-11,182,0,58*
COc1ccc(Cl)cc1NC(=O)c1ccccc1C,7,151,0,0
Cc1cccc2cc(CN(CC3CCCO3)C(=S)NCc3ccco3)c(=O)[nH]c12 (stereo not given),7,209,13*,-2
CCOC(=O)/C(=N\Nc1cc(C(F)(F)F)ccc1Cl)N(CC)CC,-8,524,15*,10
NC(=O)c1cc([N+](=O)[O-])ccc1NCc1cccc2ccccc12,-12,430,-6,-2
[O-]/[N+](=C\c1ccco1)c1ccc(Cl)cc1,16,333,-2,16
CN(C(=O)c1cccc(NC(=O)Cc2cccc(NC(=O)C3CCN(S(=O)(=O)c4cccc([N+](=O)[O-])c4)CC3)c2)c1)C1CC1,·,·,4,-6
O=C(CSc1nc2cc3ccccc3cc2[nH]1)Nc1ccc(F)cc1,9,184,17*,-3
CC1(C)C2CCC1(C)C(OC(=O)C[n+]1ccccc1)C2 (stereo not given),-4,482,0,-1
CSc1cc(C)c(OCC(=O)Nc2c(C)nn(C)c2C)c(C)c1,-2,i,0,-2
COc1ccc2ccccc2c1/C=N/NC(=O)c1cccc(Br)c1,4,245,4,5
CSc1nc2ccc(NC(=O)c3cc4ccccc4o3)cc2s1,-2,214,19*,-5
SMILES,GASC-1 inh,T cell HTS,NR3A LBD binder,Rtt109 Vps75
CCOc1ccc(NC(=O)CN(C)c2ccc(S(=O)(=O)N(C(C)C)C(C)C)cn2)cc1OCC,35,400,17*,8
Cc1ccc(C(C[N+](=O)[O-])Sc2ccc(N)cc2)cc1 (stereo not given),2,170,-9,-12
COc1ncnc2sc(-c3ccccc3)cc12,88,·,0,-18
CCc1cccc(CC)c1-n1c(SCC(=O)N2CCCc3ccccc32)nc(O)cc1=O,9,87,-1,3
CC(C)(C)OC(=O)N1CCC(NC(=O)c2[nH]cnc2C(=O)Nc2ccccc2)CC1,5,241,-11,8
CN1CCC(=NNC(=O)CSc2ccc(Cl)cc2)CC1,17,228,21*,2
O=[N+]([O-])c1ccc(/C=C/c2ccc3cccc([N+](=O)[O-])c3n2)cc1,-1,476,23*,-8
CC1(C)Cc2c(cnn2-c2cccc(F)c2)C(NC(=O)c2ccc[n+]([O-])c2)C1 (stereo not given),0,476,0,-6
O=C(CCc1ccccc1)NC(NC(=S)Nc1ccc(Cl)cc1)C(Cl)(Cl)Cl (stereo not given),-3,168,27*,-2
CCOC(=O)c1cccc(N2CC3CNC(=O)C2(C(=O)OC)N3C)c1 (stereo not given),·,614,-1,1
O=C(NC1CCS(=O)(=O)C1)c1ccc2c(c1)OCO2 (stereo not given),-6,249,-1,-5
CCOC(=O)C(Cc1c[nH]c2cc([N+](=O)[O-])ccc12)(NC(C)=O)C(=O)OCC,·,·,0,-2
O=C1CCCC/C=C\C[C@H](CC(=O)N(CCO)Cc2ccccc2)C(=O)N[C@@H](c2ccccc2)CO1,-6,62*,0,-3
COc1ccc(NC(=O)c2cc(-c3cc(C)ccc3O)n[nH]2)cc1Cl,-4,129,326*,-5
CCCN1C(=O)/C(=C/c2nc3ccccc3c(=O)[nH]2)c2cc(C)ccc21,21,196,2,6
CCOc1ccc(NC(=O)CCCN2C(=S)NC(C)(C)CC2C)cc1 (stereo not given),5,267,12*,3
COc1cc(NC(=O)c2ccc3c(c2)OCCO3)ccc1NC(=O)c1cccs1,5,323,8,-4
CCOC(=O)c1c(C)c2c(=O)[nH]cnc2n1-c1ccccc1,14,418,0,·
CC(C)(C)[C@H]1COC(=O)CCCC/C=C\C[C@H](CC(=O)N(CCO)Cc2ccccc2)C(=O)N1,·,180,3,-5
CCC(C)C(Nc1ccc(C(=O)OC)cc1[N+](=O)[O-])C(=O)OC (stereo not given),1,496,12*,3
CCc1ccc(OCCSc2nc3ccccc3n2CC(=O)O)cc1,-11,368,0,-4
O=C(c1cccc(-n2cccc2)c1)N1CCN(S(=O)(=O)c2ccccc2Br)CC1,·,·,0,2
CC(=O)Nc1ccc2nc(SCC(=O)Nc3ccc(N4CCOCC4)c(Cl)c3)sc2c1,0,448,25*,1
Cc1cc(C)n(-c2ccc(C(=O)OCC(=O)NCc3ccco3)cc2)n1,-1,540,21*,2
COc1ccccc1CN(C)C(=O)CSCC(=O)Nc1ccccc1F,-5,499,0,2
SMILES,GASC-1 inh,T cell HTS,NR3A LBD binder,Rtt109 Vps75
O=C(Nc1cccc(-c2nc3ccccc3s2)c1)c1cc(=O)c2ccccc2o1,1,241,6,-14
Cc1[nH]n(-c2ccccc2)c(=O)c1C1(C(F)(F)F)C(=O)N(c2ccccc2)C2=C1C(=O)CC(C)(C)C2 (stereo not given),12,249,13*,10
CCOC(=O)c1[nH]c(C)c(CN(CCc2ccccc2)S(C)(=O)=O)c1C,-7,286,2,-1
N=C1/C(=C/c2cccn2CCOc2ccccc2)C(=O)N=C2SC=C(c3ccccc3)N12,-13,290,23*,-7
O=S(=O)(Nc1cccc(-c2ccc3nncn3n2)c1)c1ccccc1F,-6,595,13*,5
CCOc1ccc(NC(=O)COC(=O)c2ccc3ncsc3c2)cc1OCC,·,·,4,·
O=C(N/N=C/c1c(O)ccc2ccccc12)c1cccc(C(F)(F)F)c1,-4,142,21*,0

# Bioassay records deposited in PubChem BioAssay by several laboratories.
